Here are results for 40 molecules from ChEMBL document CHEMBL1137627, “Hit generation and exploration: imidazo[4,5-b]pyridine derivatives as inhibitors of Aurora kinases” (Bioorg Med Chem Lett, 2007).

One data set addresses T1, Aurora kinase A (Homo sapiens, UniProt O14965).
T1 sequence (O14965 whole entry): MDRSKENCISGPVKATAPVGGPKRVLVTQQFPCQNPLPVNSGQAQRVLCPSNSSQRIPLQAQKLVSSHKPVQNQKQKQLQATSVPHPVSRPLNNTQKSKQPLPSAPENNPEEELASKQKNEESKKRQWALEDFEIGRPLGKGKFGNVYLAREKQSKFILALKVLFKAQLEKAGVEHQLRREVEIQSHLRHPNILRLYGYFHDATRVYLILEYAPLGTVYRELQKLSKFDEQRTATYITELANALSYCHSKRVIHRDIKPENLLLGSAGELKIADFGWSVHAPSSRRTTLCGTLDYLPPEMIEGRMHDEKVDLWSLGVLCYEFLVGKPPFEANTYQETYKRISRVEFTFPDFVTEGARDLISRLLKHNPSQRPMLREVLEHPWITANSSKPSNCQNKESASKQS
In words: Inhibition of aurora A kinase. The method in brief:
(§1)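 Aurora-A kinase activity measured by Flashplate or Filterplate assay at 20 µM ATP. Samples run in triplicate and mean reported; some IC50 values are the mean of independent determinations.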

Data set [1] concerns the target T2, Aurora kinase A (Homo sapiens) (UniProt O14965).
T2 sequence (whole entry): T1 sequence (O14965 whole entry)
The experiment in a line: Inhibition of aurora A kinase at 10 uM. The method in brief:
as §1

The target in data set [2] is T2, Aurora kinase A (Homo sapiens). The experiment in a line: Inhibition of aurora A kinase at 100 uM. The method in brief: as §1
The target of the next data set is Aurora kinase B (Homo sapiens, UniProt Q96GD4). In words: Inhibition of recombinant aurora B kinase. The method in brief: (§2)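 Purified recombinant Aurora kinase; IC50 determined by either a Flashplate or a Filterplate assay, with ATP in the assay at 20.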
The next data set has as its target T3, Aurora kinase C (Homo sapiens, UniProt Q9UQB9).
T3 sequence (Q9UQB9 whole entry): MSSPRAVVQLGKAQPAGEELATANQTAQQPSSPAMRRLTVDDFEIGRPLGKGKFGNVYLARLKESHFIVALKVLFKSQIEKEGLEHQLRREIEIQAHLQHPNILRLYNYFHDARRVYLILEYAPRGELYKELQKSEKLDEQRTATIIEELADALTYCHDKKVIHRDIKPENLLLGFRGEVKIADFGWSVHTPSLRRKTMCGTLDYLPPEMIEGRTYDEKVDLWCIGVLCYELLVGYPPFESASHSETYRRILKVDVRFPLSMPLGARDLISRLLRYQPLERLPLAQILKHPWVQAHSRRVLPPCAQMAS
In words: Inhibition of recombinant aurora C kinase. The method in brief:
as §2

In the next data set the test system is HCT-116. The experiment in a line: Antiproliferative activity against HCT116 cells. Conditions: Homo sapiens. The data set is classed as functional.
The test system of the next data set is HeLa. The experiment in a line: Antiproliferative activity against HeLa cells. The class given is functional. Conditions: Homo sapiens.
The nature of data set [3]: Metabolic stability in mouse liver microsomes after 30 mins. The class given is ADME, Microsome. To be noted: read-out: Stability. The method in brief: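 Compound incubated 30 min with mouse liver microsomes. Percent of parent compound remaining was reported.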
For another data set, the target named is T4, Cytochrome P450 1A2 (Homo sapiens, UniProt P05177).
T4 sequence (P05177 whole entry): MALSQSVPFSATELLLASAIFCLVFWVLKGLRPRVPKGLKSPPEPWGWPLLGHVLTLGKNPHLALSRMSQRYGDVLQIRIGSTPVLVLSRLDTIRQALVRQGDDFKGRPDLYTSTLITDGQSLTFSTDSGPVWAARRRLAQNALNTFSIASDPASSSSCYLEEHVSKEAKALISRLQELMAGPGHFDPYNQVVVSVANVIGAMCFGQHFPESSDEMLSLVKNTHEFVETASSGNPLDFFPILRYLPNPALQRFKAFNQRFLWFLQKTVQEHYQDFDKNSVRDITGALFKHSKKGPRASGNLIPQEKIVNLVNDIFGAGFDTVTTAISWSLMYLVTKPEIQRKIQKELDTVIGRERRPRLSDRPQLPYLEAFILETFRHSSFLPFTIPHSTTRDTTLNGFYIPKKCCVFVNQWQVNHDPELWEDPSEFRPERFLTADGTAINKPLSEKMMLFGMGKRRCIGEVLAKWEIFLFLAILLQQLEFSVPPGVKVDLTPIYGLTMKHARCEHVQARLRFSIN
In words: Inhibition of human CYP1A2 after 10 mins. The data set is classed as ADME. A digest of the protocol: (§3)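 Inhibition of CYP isozymes assayed in pooled human liver microsomes from 50 individuals. Microsomal protein 0.5 mg/ml, 10 min incubation. Mephenytoin served as the CYP2C19 substrate. Metabolites were detected by LC–MS–MS with positive electrospray ionisation.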

The target in the next data set is T5, Cytochrome P450 2A6 (Homo sapiens, UniProt P11509).
T5 sequence (P11509 whole entry): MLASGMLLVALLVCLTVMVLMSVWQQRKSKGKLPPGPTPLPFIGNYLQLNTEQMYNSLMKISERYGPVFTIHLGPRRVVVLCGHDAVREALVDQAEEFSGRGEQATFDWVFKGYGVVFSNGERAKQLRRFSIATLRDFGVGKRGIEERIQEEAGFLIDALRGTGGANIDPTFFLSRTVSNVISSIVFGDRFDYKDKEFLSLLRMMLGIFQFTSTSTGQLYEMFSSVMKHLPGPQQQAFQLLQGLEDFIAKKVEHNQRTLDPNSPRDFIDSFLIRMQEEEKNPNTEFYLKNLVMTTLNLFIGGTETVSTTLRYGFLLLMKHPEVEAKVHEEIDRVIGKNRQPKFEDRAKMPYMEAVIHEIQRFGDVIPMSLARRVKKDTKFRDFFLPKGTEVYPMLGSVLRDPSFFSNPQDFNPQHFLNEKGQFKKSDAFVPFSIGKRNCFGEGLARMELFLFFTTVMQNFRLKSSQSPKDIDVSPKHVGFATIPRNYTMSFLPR
The experiment in a line: Inhibition of human CYP2A6 after 10 mins. The class given is ADME. A digest of the protocol:
as §3

In the next data set the target is Cytochrome P450 2C19 (Homo sapiens, UniProt P33261). The experiment in a line: Inhibition of human CYP2C19 after 10 mins. The class given is ADME. The method in brief:
as §3

The next data set deals with Cytochrome P450 2D6 (Homo sapiens, UniProt P10635). In words: Inhibition of human CYP2D6 after 10 mins. The data set is classed as ADME. The method in brief: as §3
The next data set has as its target Cytochrome P450 2C9 (Homo sapiens, UniProt P11712). The experiment in a line: Inhibition of human CYP2C9 after 10 mins. The class given is ADME. A digest of the protocol: as §3

Structures are written as SMILES. Calls of active or inactive are those of the source. The rule behind the calls is not given here.

Sequence of Aurora kinase B (Q96GD4 whole entry): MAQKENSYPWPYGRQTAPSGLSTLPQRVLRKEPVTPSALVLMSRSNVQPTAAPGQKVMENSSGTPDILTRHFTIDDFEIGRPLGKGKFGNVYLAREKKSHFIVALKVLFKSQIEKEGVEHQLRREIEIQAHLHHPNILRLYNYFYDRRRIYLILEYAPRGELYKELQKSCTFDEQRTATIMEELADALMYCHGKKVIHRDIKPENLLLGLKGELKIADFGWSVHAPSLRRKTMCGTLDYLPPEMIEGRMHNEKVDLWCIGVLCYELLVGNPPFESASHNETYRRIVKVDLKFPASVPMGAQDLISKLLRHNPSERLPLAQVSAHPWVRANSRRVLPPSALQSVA
Sequence of Cytochrome P450 2C9 (P11712 whole entry): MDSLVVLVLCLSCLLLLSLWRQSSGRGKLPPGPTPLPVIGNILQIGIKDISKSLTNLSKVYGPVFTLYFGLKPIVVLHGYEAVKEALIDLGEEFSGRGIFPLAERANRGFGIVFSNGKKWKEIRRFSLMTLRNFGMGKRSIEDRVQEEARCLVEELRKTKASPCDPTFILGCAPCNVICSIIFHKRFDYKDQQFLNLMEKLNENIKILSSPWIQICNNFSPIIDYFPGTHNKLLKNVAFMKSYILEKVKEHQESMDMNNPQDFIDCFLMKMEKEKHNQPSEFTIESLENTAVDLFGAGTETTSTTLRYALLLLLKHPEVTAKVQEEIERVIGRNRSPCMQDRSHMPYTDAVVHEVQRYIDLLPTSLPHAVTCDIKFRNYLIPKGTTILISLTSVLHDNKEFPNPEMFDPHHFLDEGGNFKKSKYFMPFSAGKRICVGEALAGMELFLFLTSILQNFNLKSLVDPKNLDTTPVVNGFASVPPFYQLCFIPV
Sequence of Cytochrome P450 2C19 (P33261 whole entry): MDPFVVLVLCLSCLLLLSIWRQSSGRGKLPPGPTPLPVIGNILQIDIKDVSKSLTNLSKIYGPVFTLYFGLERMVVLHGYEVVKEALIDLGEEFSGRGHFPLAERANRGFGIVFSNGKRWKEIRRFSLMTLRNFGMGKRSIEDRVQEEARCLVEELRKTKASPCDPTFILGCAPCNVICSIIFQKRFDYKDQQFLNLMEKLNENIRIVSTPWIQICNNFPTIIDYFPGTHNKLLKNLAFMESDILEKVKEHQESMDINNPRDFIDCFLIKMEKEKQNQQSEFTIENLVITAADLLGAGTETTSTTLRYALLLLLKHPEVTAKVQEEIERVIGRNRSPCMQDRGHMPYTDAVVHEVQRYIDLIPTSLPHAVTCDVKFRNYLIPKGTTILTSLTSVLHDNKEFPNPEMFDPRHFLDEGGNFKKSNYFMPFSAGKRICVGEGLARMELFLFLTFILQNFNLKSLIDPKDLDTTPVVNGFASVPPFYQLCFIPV
Sequence of Cytochrome P450 2D6 (P10635 whole entry): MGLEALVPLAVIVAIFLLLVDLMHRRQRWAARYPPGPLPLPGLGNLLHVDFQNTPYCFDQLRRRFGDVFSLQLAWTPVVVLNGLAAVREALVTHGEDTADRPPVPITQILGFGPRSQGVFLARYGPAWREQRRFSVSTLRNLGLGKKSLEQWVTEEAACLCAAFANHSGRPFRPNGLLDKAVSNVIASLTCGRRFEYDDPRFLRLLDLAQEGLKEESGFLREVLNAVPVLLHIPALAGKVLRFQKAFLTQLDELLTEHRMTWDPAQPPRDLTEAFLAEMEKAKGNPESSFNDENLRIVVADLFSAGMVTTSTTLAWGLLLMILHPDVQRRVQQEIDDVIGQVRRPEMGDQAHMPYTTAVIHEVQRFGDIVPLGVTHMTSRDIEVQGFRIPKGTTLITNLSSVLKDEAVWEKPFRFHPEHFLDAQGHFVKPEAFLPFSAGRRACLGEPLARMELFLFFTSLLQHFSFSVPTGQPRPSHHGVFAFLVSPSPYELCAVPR

On to `COc1cc2ncnc(N3CCN(CC(=O)N(C)c4ccccc4)CC3)c2cc1OC`, for which half-maximal inhibition against Aurora kinase A (IC50) was put at 16.5 µM.
Molecule `N#Cc1ccc(-c2nc3cccnc3[nH]2)cc1` registered an inhibition in data set [1] of 38%.
For `COc1cc2ncnc(N3CCN(C(C)c4ccccc4)CC3)c2cc1OC` (stereo not given), half-maximal inhibition against Aurora kinase A (IC50) required 25 µM.
As for `CCn1c(-c2ccc(N(C)C)cc2)nc2cccnc21`, in data set [2], the inhibition was 26%.
Regarding `CN(C)c1ccc(-c2nc3c(Cl)ccnc3[nH]2)cc1`, the IC50 on Aurora kinase A is 2.4 µM.
For `COc1cc2ncnc(N3CCN(c4ncccn4)CC3)c2cc1OC`, the outcome in data set [2] was inactive.
For the molecule `COc1cc2ncnc(N3CCN(CCn4ccnc4)CC3)c2cc1OC`, the outcome in [2] was inactive.
On Aurora kinase A, `c1cnc2nc(-c3ccc(C4CCCCN4)cc3)[nH]c2c1` (stereo not given) yielded a half-maximal inhibitory concentration (IC50) of 4.4 µM.
In data set [1], `CN(C)c1ccccc1-c1nc2cccnc2[nH]1` gave an inhibition of 20%.
`COc1cc2ncnc(N3CCN(Cc4ccc(F)cc4)CC3)c2cc1OC` returned a half-inhibitory concentration (IC50) on Aurora kinase A of 40 µM.
Still for that read-out and setting: then `COc1cc2ncnc(N3CCN(CC(=O)Nc4nccs4)CC3)c2cc1OC`, with 5.9 µM.
`CN(C)c1ccc(-c2nc3cc[nH]cc-3n2)cc1`: the inhibition in data set [1] was determined as 35%. Moreover, on Aurora kinase A, half-maximal inhibition (IC50) required 12.5 µM.
`c1cnc2nc(-c3ccc(N4CCCC4)cc3)[nH]c2c1` came in with an IC50 against Aurora kinase A of 4.6 µM.
On the same count and under the same terms, then `CN(C)c1ccc(-c2nc3cccnc3[nH]2)cc1`, with 4.3 µM.
Same read-out and setting: then `COc1ccccc1-c1nc2ccc[nH]c-2n1`, with 29 µM; and `COc1ccc(-c2cnc3nc(-c4ccc(N(C)C)cc4)[nH]c3c2)cc1`, with 20 µM.
Turning to `COc1cc2ncnc(N3CCN(CC(=O)OC(C)(C)C)CC3)c2cc1OC`, the result in data set [2] was inactive.
On Aurora kinase A, `CN(C)c1ccc(-c2nc3c(N4CCN(CC(=O)Nc5nccs5)CC4)ccnc3[nH]2)cc1` came in with an IC50 of 0.87 µM.
On the same count and under the same terms, then `CN(C)c1cccc(-c2nc3cccnc3[nH]2)c1`, with 10 µM; and `COc1ccc(-c2nc3ncccc3[nH]2)cc1`, with 6.6 µM.
For the molecule `COc1cc2ncnc(N3CCN(c4cnccn4)CC3)c2cc1OC`, the outcome in data set [2] was inactive.
For `COc1cc2ncnc(N3CCN(CCc4ccccc4)CC3)c2cc1OC`, at Aurora kinase A, the half-inhibitory concentration (IC50) is 76 µM.
On to `CN(C)c1ccc(-c2nc3c(N4CCN(CC(=O)Nc5nccs5)CC4)c(Cl)cnc3[nH]2)cc1`, for which the IC50 at Aurora kinase B was 0.198 µM; on Aurora kinase C, 0.227 µM; against Cytochrome P450 1A2 it was more than 10 µM; at Cytochrome P450 2A6 it was more than 10 µM; on Cytochrome P450 2C19, more than 10 µM; on Cytochrome P450 2D6, more than 10 µM. The molecule further returned an IC50 against Cytochrome P450 2C9 of 10 µM. In addition, the GI50 stood at 0.35 µM in the data set with HCT-116 and 0.2 µM with HeLa. In addition, the remaining at 0.5 h in data set [3] was 75%.
Consider `CC(=O)c1cccc(-c2cnc3[nH]c(-c4ccc(N(C)C)cc4)nc3c2)c1`, for which the concentration for half-maximal inhibition (IC50) at Aurora kinase A is 9 µM.
The same measure, in the same setting: then `CN(C)c1ccc(-c2nc3ncc(-c4cccc(O)c4)cc3[nH]2)cc1`, with 18 µM; and `CN(C)c1ccc(-c2nc3ncc(Br)cc3[nH]2)cc1`, with 0.49 µM.
`CN(C)c1ccc(-c2nc3ccccc3[nH]2)cc1`: the inhibition in [2] is 8%.
For the molecule `Cc1cnc2[nH]c(-c3ccc(N(C)C)cc3)nc2c1`, the IC50 on Aurora kinase A came to 6.9 µM.
Still for that read-out and setting: then `CN(C)c1ccc(-c2nc3ncc(Cl)c(Cl)c3[nH]2)cc1`, with 0.25 µM.
As for `CN(C)c1ccc(-c2nc3cc(-c4ccc5c(c4)OCO5)cnc3[nH]2)cc1`, the inhibition in data set [2] turned out to be 33%.
Take `COc1cc2ncnc(N3CCN(Cc4cccc5ccccc45)CC3)c2cc1OC`: half-maximal inhibition at Aurora kinase A (IC50) was put at 9.6 µM.
Same read-out and setting: with `COc1cccc(-c2nc3ncccc3[nH]2)c1` the figure was 16 µM.
`CN(C)c1ccc(-c2nc3cc(-c4cccs4)cnc3[nH]2)cc1` yielded an inhibition in [1] of 34%.
For `COc1cc2ncnc(N3CCN(CCOc4ccccc4)CC3)c2cc1OC`, it took 35 µM to reach half-maximal inhibition on Aurora kinase A (IC50).
Take `CN(C)c1ccc(-c2nc3cc(-c4cccc(O)c4)cnc3[nH]2)cc1`: the inhibition in data set [1] came out at 31%.
`CN(C)c1ccc(-c2nc3cc(C(F)(F)F)cnc3[nH]2)cc1`: the half-maximal inhibitory concentration (IC50) against Aurora kinase A was 0.74 µM.
`COc1cc2ncnc(N3CCN(CC(=O)N4CCCC4)CC3)c2cc1OC` yielded a half-maximal inhibitory concentration (IC50) at Aurora kinase A of 98 µM.
The same measure, in the same setting: with `CN(C)c1ccc(-c2nc3cc(Cl)cnc3[nH]2)cc1` the figure was 0.57 µM; with `Cc1ccnc2nc(-c3ccc(N(C)C)cc3)[nH]c12`, 7 µM.
For the molecule `CN(C)c1ccc(-c2nc3cc(-c4cccnc4)cnc3[nH]2)cc1`, the inhibition in [1] amounted to 28%.
